# Screens deposited in PubChem by several laboratories.
# Shown are actives, neighbours in structure and some others; about 3.4% of the full set was active somewhere.
# MC4R antag cAMP – human MC4R antagonism in cAMP assay. P32245. MC4R-expressing cells, MTII-stimulated cAMP, LANCE TR-FRET. inhibition, % at 6.5 µM. 360,000 compounds, 0.48% hits. AID 540295;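 active = inhibition above its plate's cutoff, the mean of tested wells on that plate plus 3 SD, cut at about 29% in these data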;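 note: 0% = Melanotan II alone and 100% = Melanotan II plus saturating MCL0020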
#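 Assay system: U2OS cells stably expressing human melanocortin 4 receptor (MC4R) / Dosing: 6.5 µM / Timing: compound 30 min, challenge 1 h, detection 1 h / Measured by: Eu-cAMP/anti-cAMP TR-FRET, emission 671 nm / Replicates: singlicate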
# MIN6 prolif – inducers of beta-cell replication in MIN6 cells. proliferation, % at 10 µM. 330,000 compounds, 0.29% hits. AID 2380. MIN6 cells proliferation, ATPlite luminescence, 48 h; cells starved in 0.2% serum; 100% = growth in 10% serum;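 active = compounds whose signal lies at least 3.5 SD above the mean of all wells on their plate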;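 note: 0% = DMSO-treated cells in low-serum medium and 100% = 10% serum control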
# TMEM16A inh – blocks the mouse calcium-activated chloride channel TMEM16A; HEK293 TMEM16A/YFP iodide influx fluorescence, ionomycin; normalized B-score (activity score, 25-100; higher = stronger inhibition) at 10 µM; Q8BHY3; 310,000 compounds, 1.2% hits;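 active = ratio plate-corrected score three or more library SD toward inhibition, starting fluorescence score within five deviations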;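 note: score derived from kinetic fluorescence span divided by baseline fluorescence per well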
# HTR2A ag – mouse HTR2A agonism via beta-arrestin recruitment; CHO-K1 mHTR2A beta-arrestin complementation, luminescence; percent of 30 µM serotonin response; 360,000 compounds, 0.66% hits; activation, % at 7.6 µM; AID 624169; P35363;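 active = activation above a run cutoff, the mean activation of all tested compounds plus 3 SD, cut at about 14% in these data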;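 note: 0% = plate median of compound wells and 100% = 30 µM serotonin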
# Target sequence (P35363 whole entry, looked up): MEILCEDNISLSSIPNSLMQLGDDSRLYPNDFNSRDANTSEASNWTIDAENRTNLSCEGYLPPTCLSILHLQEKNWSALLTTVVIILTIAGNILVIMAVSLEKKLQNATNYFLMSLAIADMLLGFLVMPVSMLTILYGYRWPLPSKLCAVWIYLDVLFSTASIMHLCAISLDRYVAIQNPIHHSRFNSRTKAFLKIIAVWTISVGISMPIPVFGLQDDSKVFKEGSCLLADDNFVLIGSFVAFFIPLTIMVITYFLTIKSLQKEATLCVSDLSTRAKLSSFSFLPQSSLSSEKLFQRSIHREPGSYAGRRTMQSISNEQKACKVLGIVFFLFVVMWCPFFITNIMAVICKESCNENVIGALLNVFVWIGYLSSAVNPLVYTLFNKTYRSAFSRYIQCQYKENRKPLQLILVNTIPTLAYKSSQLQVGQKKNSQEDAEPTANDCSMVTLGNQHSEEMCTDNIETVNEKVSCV
# ANO1 activ – mouse TMEM16A channel activation, primary screen. Q8BHY3. HEK293 TMEM16A/YFP-H148Q/I152L, iodide quench fluorescence; hits give low values. AID 623877. B-score at 10 µM. 340,000 compounds, 0.3% hits;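 active = fluorescence-ratio B-score plate-corrected deviation score at least 3 library SD below zero, with starting fluorescence score within 5 deviations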;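 note: channel opened by trigger with iodide after compound preincubation; score built on the fluorescence ratio of max minus min over baseline; more negative score means more quench and so TMEM16A activation or potentiation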
# MC4R barr agon – agonists of human melanocortin 4 receptor (MC4R) beta-arrestin; 360,000 compounds, 0.98% hits; activation, % at 8.9 µM; U2OS MC4R beta-arrestin complementation, luminescence; percent of melanotan II response, DMSO zero;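 active = activation above a per-plate cutoff, the mean activation of sample wells on that plate plus 3 SD, cut at about 8% in these data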
# TMEM16A reconf – re-confirmation of mouse TMEM16A chloride channel inhibitors; shares compounds with TMEM16A inh; HEK293 TMEM16A/YFP-H148Q, iodide quench fluorescence; ionomycin added to raise cell calcium; inhibition, % at 10 µM; 2,300 compounds, 39% hits;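 active = mean duplicate percent inhibition, scaled so buffer wells are 0 and the reference blocker 100, over three buffer SD above buffer mean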
# HEK293 Ca mobil – alters calcium mobilization in TMEM16A HEK293 cells, counter-screen; shares compounds with TMEM16A inh; TMEM16A/YFP HEK293, Fluo4 calcium mobilization; calcium response (% of ionomycin), % at 10 µM; 2,300 compounds, 2% hits; AID 652231;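 active = duplicate-averaged calcium signal over 20% of the ionomycin maximum, relative to buffer baseline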;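 note: each well's signal is peak minus trough fluorescence divided by its pre-addition baseline; 0% = buffer wells and 100% = ionomycin wells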
# Parental YFP cnt – parental YFP-HEK293 iodide quench counter-screen activity. shares compounds with TMEM16A inh. ionomycin. YFP ratio F(max-min)/F0 at 10 µM. 2,300 tested, under 10 active. AID 652233;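 active = yellow fluorescent protein signal ratio exceeding the buffer control mean by over 5 SD of those controls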;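 note: ratio is mean of duplicate wells from kinetic YFP trace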
# ClC-1 inh – blocks the rat ClC-1 voltage-dependent chloride channel | AID 652236 | shares compounds with TMEM16A inh | ratio percent, % at 10 µM | CHO ClC-1-YFP, iodide influx fluorescence quench; iodide control reads 0, buffer control 100 | 2,300 tested, under 10 active;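 active = duplicate-mean ratio percent above the mean of iodide-only control wells, which defines zero, plus 5 of their SD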;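 note: higher percent means stronger block of ClC-1 iodide influx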
# An asterisk follows results filed as active; i = inactive; . = no result shown.
SMILES,MC4R antag cAMP,MIN6 prolif,TMEM16A inh,HTR2A ag,ANO1 activ,MC4R barr agon,TMEM16A reconf,HEK293 Ca mobil,Parental YFP cnt,ClC-1 inh
CCOCCCNC(=S)N1CCN(c2nc(-c3ccc(F)cc3)cs2)CC1,6.5,-0.9,100*,-5.9,i,-2.0,31.0%*,i,-0.987,-23.5
CCOc1ccc(OCc2ccc(C(=O)N3CCCC3)o2)cc1,0.2,1.9,i,6.6,i,-0.2,.,.,.,.
O=[N+]([O-])c1ccc(O)c(-c2nc(-c3ccccc3)c(-c3cccs3)[nH]2)c1,20.5,-5.5,25*,7.6,i,-0.1,67.0%*,i,-0.899,-9.5
CN1CCN(c2nc(-c3ccccc3)ncc2S(C)(=O)=O)CC1,5.0,0.7,i,-7.2,i,-0.4,.,.,.,.
O=C(CCNC(=O)N1CC(=O)Nc2ccccc21)Nc1ccc(Cl)cc1,11.2,-4.3,i,-3.2,i,-3.1,.,.,.,.
CCOc1ccc(Br)cc1S(=O)(=O)N1CC(C)OC(C)C1 (centres undefined),-1.1,-1.2,100*,-2.6,i,1.6,i,i,-1.13,-10.5
OC(Cc1ccnc2ccccc12)C(Cl)(Cl)Cl (centres undefined),8.1,.,.,5.6,i,1.7,.,.,.,.
O=C(Nc1ccc(OC(F)(F)F)cc1)N1CCN(c2ccnc3cc(Cl)ccc23)CC1,12.8,-3.9,100*,7.3,i,2.2,i,i,-1.08,-22.5
S=C(NCCCN1CCN(CCCNC(=S)NC2CCCCC2)CC1)NC1CCCCC1,6.8,.,.,-6.0,i,-0.7,.,.,.,.
CCOC(=O)c1ccc(NC(=O)c2ccc(CN3CCc4ccccc4C3)cc2)cc1,0.4,-3.1,100*,-4.6,i,1.2,16.0%*,i,-1.15,-8.0
CC1=C(C(=O)OCC(Br)(Br)Br)C(c2cccc([N+](=O)[O-])c2)NC(=O)N1CCCC(=O)O (centres undefined),4.3,-4.5,25*,6.8,i,-1.3,i,i,-0.991,-0.5
NC(=O)c1cc([N+](=O)[O-])ccc1NCc1ccc(N)cc1,8.5,0.3,i,0.8,i,0.1,.,.,.,.
CCOC1=C2CN(S(=O)(=O)c3ccccc3)[C@H](c3ccccc3)C[C@H]2n2c(=O)n(-c3ccccc3)c(=O)n2C1,.,.,.,-1.8,.,.,.,.,.,.
O=C(CSc1nnnn1-c1ccccc1)Nc1ccc(Cl)cc1,3.0,-0.1,i,-1.2,i,7.5,.,.,.,.
CC(C)C[C@H]1CN([C@@H](Cc2ccccc2)CN2CCC[C@@H]2CN2C(=O)C(=O)NC[C@@H]2Cc2ccccc2)C(=O)C(=O)N1CC1CCCCC1,.,.,.,0.4,.,.,.,.,.,.
CCOC(=O)[C@H]1[C@H]2COc3ccc(OC)cc3[C@H]2N2C(=O)CNC(=O)[C@@]12C,1.8,-0.9,.,6.5,i,2.7,.,.,.,.
Cc1ccc(S(=O)(=O)N2CCN(c3ncnc4sccc34)CC2)cc1,-4.5,-7.0,25*,0.1,i,-0.7,17.0%*,i,-1.23,-13.0
COc1ccccc1C(=O)NC(=O)Nc1nc(-c2ccccc2)cc(C(F)(F)F)n1,-14.9,-3.7,25*,3.7,i,-0.1,i,i,-1.12,-11.5
Cc1nc(C)c(-c2csc(Nc3ccccn3)n2)s1,3.8,-0.6,25*,7.4,i,-1.8,28.5%*,i,-1.12,-5.5
CC(/C=C1\SC(=S)N(CC(=O)O)C1=O)=C\c1ccccc1,17.5,1.4,i,1.5,i,1.5,.,.,.,.
Nc1nc2c(c(=O)[nH]1)C(c1ccccc1)C1=C(N2)c2ccccc2C1=O (centres undefined),0.6,-2.0,i,-6.0,i,-4.2,.,.,.,.
COc1ccc(C(CCN(Cc2ccc(OC)c(OC)c2)C(C)=O)c2ccccc2)cc1 (centres undefined),14.3,2.2,i,4.3,i,4.7,.,.,.,.
CC(NC(=O)Oc1cccc2ccccc12)c1ccccc1 (centres undefined),7.8,.,.,5.6,i,1.2,.,.,.,.
CC(C)CCOc1cccc(OCC(=O)Nc2ccncc2)c1,4.5,-3.6,25*,4.2,i,1.3,17.0%*,i,-1.23,-8.5
Cc1cccc(NC(=O)c2ccc(CN3CCN(Cc4ccccc4)CC3)cc2)c1,26.1,-0.2,25*,1.7,i,-2.3,i,i,-0.871,-12.5
SMILES,MC4R antag cAMP,MIN6 prolif,TMEM16A inh,HTR2A ag,ANO1 activ,MC4R barr agon,TMEM16A reconf,HEK293 Ca mobil,Parental YFP cnt,ClC-1 inh
COc1cccc(CNc2nc3ccccc3n2CCN2CCCCC2)c1OC,12.4,-2.4,25*,-6.9,i,-1.8,i,i,-0.991,-15.5
O=C(NCCc1ccccc1)C(c1cccs1)N(C(=O)c1csnn1)C1CC1 (centres undefined),-6.3,-2.0,25*,-0.8,i,-1.7,i,i,-1.01,-11.0
CCCCc1ccc(S(=O)(=O)NC(=O)C2(C)CCN2C(=O)C/C=C/c2ccccc2)cc1 (centres undefined),8.4,.,.,0.7,.,0.1,.,.,.,.
CC(Oc1ccc(Cl)cc1)c1ccnn1S(=O)(=O)c1ccc(Cl)cc1 (centres undefined),11.8,-5.6,i,-5.3,i,-1.1,.,.,.,.
O=C(c1ccncc1)N1N=C(c2ccc(Br)cc2)CC1c1ccccc1O (centres undefined),11.9,-3.5,i,-3.1,i,-1.2,.,.,.,.
CCS(=O)(=O)c1ccc(O)c(NC(=O)c2ccc(S(=O)(=O)N3CCCCCC3)cc2)c1,6.2,-3.5,.,0.2,i,-1.5,.,.,.,.
Cc1sc2ncn(CC(=O)OCC(=O)NC(C)(C)C)c(=O)c2c1C,1.1,-2.4,i,-2.2,.,4.0,i,i,-1.06,-5.0
O=C(NCC1CCCO1)c1cccc(S(=O)(=O)Nc2ccccc2Cl)c1 (centres undefined),-0.2,.,.,-5.5,.,0.1,.,.,.,.
Cc1n[nH]c(=S)n1/N=C/c1ccc(OCc2ccc(Cl)cc2Cl)cc1,5.0,-1.3,i,-3.4,i,-0.8,.,.,.,.
CCCCOC(=O)c1ccc(NC(=O)COC(=O)C2CSC3(C)CCC(=O)N23)cc1 (centres undefined),6.5,-3.2,25*,-7.8,i,-2.5,30.5%*,i,-0.946,-4.0
